Activity calls are given as the source filed them. The rule behind the calls is not given here.

The target of assay [1] is T1, Retinoic acid receptor RXR-alpha (Homo sapiens) (UniProt P19793).
T1 sequence (whole entry): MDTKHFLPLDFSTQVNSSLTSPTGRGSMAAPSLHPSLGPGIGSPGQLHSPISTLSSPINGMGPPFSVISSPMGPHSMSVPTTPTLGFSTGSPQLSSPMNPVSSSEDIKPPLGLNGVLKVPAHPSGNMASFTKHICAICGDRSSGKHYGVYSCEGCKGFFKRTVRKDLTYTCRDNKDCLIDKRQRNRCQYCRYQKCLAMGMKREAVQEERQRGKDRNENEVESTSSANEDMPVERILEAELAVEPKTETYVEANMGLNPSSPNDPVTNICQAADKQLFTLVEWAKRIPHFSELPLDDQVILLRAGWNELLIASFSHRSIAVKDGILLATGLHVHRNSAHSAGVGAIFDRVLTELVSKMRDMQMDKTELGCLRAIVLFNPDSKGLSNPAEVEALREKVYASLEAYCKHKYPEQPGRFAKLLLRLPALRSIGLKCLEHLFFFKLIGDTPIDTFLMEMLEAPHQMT
The assay can be described thus: Antagonist activity at RXRalpha (unknown origin) expressed in HEK293T cells assessed as inhibition of receptor transactivation at 10 uM after 12 hrs in presence of 9-cis-RA by luciferase reporter gene assay relative to control. The class given is cell-based. The following applies: HEK-293T. The essentials: (§1)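 HEK-293T cells cotransfected with pG5-Luc reporter and an RXRα expression vector. Cells were treated with 9-cis-RA (10^-7 M) plus test compound for 12 h, and luciferase activity was read. The assay was run either as a single-concentration screen scored as % inhibition or at the indicated concentrations for dose-response.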

The nature of assay [2]: Binding affinity to RXRalpha-LBD E453A mutant (unknown origin) measured up to 300 sec by surface plasma resonance method. Also on record: species or system Homo sapiens.
For a further assay, the species on record is Homo sapiens. Description: Ratio of Kd for RXRalpha-LBD E453A mutant (unknown origin) to Kd for RXRalpha-LBD (unknown origin).
Assay [3] addresses T1, Retinoic acid receptor RXR-alpha (Homo sapiens). The assay can be described thus: Binding affinity to RXRalpha-LBD (unknown origin) at 10 uM measured up to 201 sec in presence of 9-cis-RA by surface plasma resonance method.
The target is the same in assay [4]. The assay can be described thus: Antagonist activity at RXRalpha (unknown origin) expressed in HEK293T cells assessed as inhibition of receptor transactivation at 10 to 30 uM after 12 hrs in presence of 9-cis-RA by luciferase reporter gene assay. The class given is cell-based. To be noted: HEK-293T. Put shortly:
as §1

Assay [5] has the same target. The assay can be described thus: Binding affinity to RXRalpha-LBD (unknown origin) at 0.01 to 5 uM measured up to 260 sec by surface plasma resonance method.
In assay [6] the target is T2, Retinoic acid receptor RXR-alpha (Homo sapiens, UniProt P19793).
T2 sequence (P19793 whole entry): T1 sequence (whole entry)
Description: Binding affinity to RXRalpha-LBD (unknown origin) measured up to 300 sec by surface plasma resonance method. Put shortly:
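Surface plasmon resonance with the RXRα ligand-binding domain as the binding partner; affinity expressed as a dissociation constant (Kd).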

Assay [7] deals with T2, Retinoic acid receptor RXR-alpha.
For assay [8], the target named is T1, Retinoic acid receptor RXR-alpha (Homo sapiens). To be noted: HepG2, 20 ug/ml.

One may read the inhibition as the share of the control response that was lost under treatment. For the molecule `O=C(CSc1nc2ccccc2o1)N/N=C/c1ccc(OCc2ccccc2)cc1O`, the inhibition in [1] was 43.9%.
As to `O=C(CSc1nc2ccccc2o1)N/N=C/c1ccc(O)cc1O`, in assay [1], the inhibition was found to be 25.2%.
Same read-out and setting: the same measure for `O=C(CSc1nc2ccccc2o1)N/N=C/c1cccc(O)c1`: 16.2%; for `O=C(CSc1nc2ccccc2o1)N/N=C/c1cccc(F)c1`: 13.8%.
Still for that read-out and setting: the value for `O=C(CSc1nc2ccccc2o1)N/N=C/c1cccc(O)c1O` was 39.6%; that for `O=C(CSc1nc2ccccc2o1)N/N=C/c1ccc(O)c(O)c1O` was 24.3%.
Broadly, the Kd is a measure of binding affinity in units of concentration. In turn, `Cc1cc(=O)oc2c(/C=N/NC(=O)CSc3nc4ccccc4s3)c(O)ccc12` yielded a Kd in assay [2] of 3610 nM. In the assay filed under Homo sapiens, the Ratio came to 10. Besides, the outcome in assay [3] was Active.
For the molecule `O=C(CSc1nc2ccccc2o1)N/N=C/c1ccccc1F`, the inhibition in assay [1] stood at 13%.
The same measure, in the same setting: the value for `Cc1cccc(/C=N/NC(=O)CSc2nc3ccccc3o2)c1` was 47.9%.
On the same count and under the same terms, the same measure for `O=C(CSc1nc2ccccc2o1)N/N=C/c1ccc(OCc2ccccc2)cc1`: 3.7%.
As for `COc1ccc2c(C)cc(=O)oc2c1/C=N/NC(=O)CSc1nc2ccccc2s1` (mixture of isomers), the inhibition result in assay [4] was “inactive”. For the same molecule, the outcome in [5] was inactive.
As usually defined, the IC50 is the point on the concentration scale where inhibition reaches its midpoint. A higher IC50 goes with weaker potency in that assay. For `CCN(CC)c1ccc(/C=N/NC(=O)CSc2nc3ccccc3o2)c(O)c1` (mixture of isomers), the inhibition in [1] came out at 74.1%. For the same molecule, the Kd in assay [6] was 910 nM. In addition, in assay [7], half-maximal inhibition (IC50) was put at 2810 nM. Further, the inhibition entry in assay [8] is “Active”.
In the case of `CCN(CC)c1ccc(/C=N/NC(=O)CSc2nc3ccccc3o2)c(OC)c1`, the inhibition in [1] worked out at 17.9%.
For the molecule `O=C(CSc1nc2ccccc2o1)N/N=C/c1ccc(F)cc1O`, the inhibition in [1] came to 33.2%.
For the molecule `CCN(CC)c1ccc(/C=N/NC(=O)CSc2nc3ccccc3o2)cc1`, the inhibition in [1] was found to be 19.3%.
Same read-out and setting: the same measure for `COc1ccc(/C=N/NC(=O)CSc2nc3ccccc3o2)c(O)c1`: 57.3%; for `O=C(CSc1nc2ccccc2o1)N/N=C/c1ccc([N+](=O)[O-])cc1`: 12.7%.
